Source: ChEMBL document CHEMBL1131033, “Selective endothelin A receptor antagonists. 4. Discovery and structure-activity relationships of stilbene acid and alcohol derivatives” (J Med Chem, 1998)

biological target: T1, Endothelin-1 receptor (Rattus norvegicus, UniProt P26684); experiment: Concentration required to inhibit 50% Et-1 binding to endothelin A receptor in rat A-10 cells.; type: cell-based, A10; conditions: not given
T1 sequence (P26684 whole entry): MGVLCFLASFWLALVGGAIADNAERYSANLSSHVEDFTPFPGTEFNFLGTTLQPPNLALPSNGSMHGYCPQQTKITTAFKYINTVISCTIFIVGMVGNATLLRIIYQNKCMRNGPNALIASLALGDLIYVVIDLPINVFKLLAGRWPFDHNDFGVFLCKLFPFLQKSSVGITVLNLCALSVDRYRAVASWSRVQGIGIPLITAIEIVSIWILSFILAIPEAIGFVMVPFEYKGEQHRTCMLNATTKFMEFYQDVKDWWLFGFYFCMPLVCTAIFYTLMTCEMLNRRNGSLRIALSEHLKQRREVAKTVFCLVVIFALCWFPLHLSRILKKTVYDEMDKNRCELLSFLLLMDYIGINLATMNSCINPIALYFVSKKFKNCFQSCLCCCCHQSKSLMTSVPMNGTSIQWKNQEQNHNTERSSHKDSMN
Summary of the method: (§1)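 Rat aortic smooth muscle A10 cells grown to confluence in DMEM with 10% FBS, harvested, and frozen. Nonspecific binding defined with 500 nM unlabeled ET-1. Bound ligand separated by vacuum filtration and gamma-counted. IC50 from curve fitting, usually in duplicate.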

SMILES | IC50 [nM]
O=C(O)/C(=C/c1cccc(OCc2ccccc2)c1)c1ccccc1 | 6000
O=[N+]([O-])c1ccc(OCc2ccsc2)cc1/C=C(/CO)c1ccccc1Cl | 400
O=C(O)CC/C(=C/c1cccc(OCc2ccccc2)c1)c1ccccc1 | 5300
O=C(O)/C(=C/c1cc(OCc2ccsc2)ccc1[N+](=O)[O-])c1ccccc1F | 600
O=C(O)CCC(Oc1cccc(OCc2ccccc2)c1)c1ccccc1 (stereo not given) | 2000
O=C(O)/C(=C/c1cc(OCc2ccccc2)ccc1[N+](=O)[O-])c1ccccc1 | 600
OC/C(=C/c1cc(OCc2ccsc2)ccc1Br)c1ccccc1 | 2100
O=C(O)/C(=C/c1cc(OCc2ccsc2)ccc1[N+](=O)[O-])c1ccccc1Cl | 1300
O=[N+]([O-])c1ccc(OCc2ccsc2)cc1/C=C(/CO)c1ccccc1 | 1400
O=C(O)/C(=C/c1cc(OCc2ccsc2)ccc1[N+](=O)[O-])c1c(F)cccc1Cl | 2000

The remaining lines, values ahead:

IC50 [nM] | SMILES
700 | O=C(O)/C(=C/c1cc(OCc2ccsc2)ccc1Br)c1ccccc1
1100 | COc1cccc(/C(=C\c2cc(OCc3ccsc3)ccc2C#N)C(=O)O)c1
700 | N#Cc1ccc(OCc2ccsc2)cc1/C=C(/CCC(=O)O)c1ccccc1
800 | N#Cc1ccc(OCc2ccsc2)cc1/C=C(/CO)c1ccccc1
300 | Cc1ccccc1/C(=C\c1cc(OCc2ccsc2)ccc1C#N)C(=O)O
200 | N#Cc1ccc(OCc2ccsc2)cc1/C=C(/C(=O)O)c1ccc2c(c1)OCO2
300 | Cc1ccccc1/C(=C\c1cc(OCc2ccsc2)ccc1C#N)CO
500 | O=C(O)/C(=C/c1cc(OCc2ccsc2)ccc1[N+](=O)[O-])c1ccccc1
200 | N#Cc1ccc(OCc2ccsc2)cc1/C=C(/C(=O)O)c1ccccc1Cl
1300 | N#Cc1ccc(OCc2ccc3c(c2)OCO3)cc1/C=C(/C(=O)O)c1ccccc1
150 | N#Cc1ccc(OCc2cccnc2)cc1/C=C(/C(=O)O)c1ccccc1

biological target: T2, Endothelin-1 receptor (Rattus norvegicus) (UniProt P26684); experiment: Concentration required to inhibit 50% Et-1 binding to Endothelin A receptor in rat A-10 cells.; type: cell-based; set-up: concentration or dose not given beside the values; conditions: A10; concentration not given here; summary of the method: as §1
T2 sequence (whole entry): T1 sequence (P26684 whole entry)

inhibition [%] | SMILES
< 20 | COC/C(=C/c1cc(OCc2ccsc2)ccc1C#N)c1ccccc1C
< 20 | Nc1ccc(OCc2ccsc2)cc1/C=C(/C(=O)O)c1ccccc1F
< 20 | COc1ccc(C#N)c(/C=C(/C(=O)O)c2ccccc2)c1
< 20 | COc1ccc(/C(=C\c2cc(OCc3ccsc3)ccc2C#N)C(=O)O)cc1
